Assay [1] has as its system Brassica napus. The experiment in a line: Herbicidal activity against Brassica napus (oilseed rape) assessed as inhibition of root elongation after 5 days by petri dish culture method. Type of assay: functional, organism-based.
Assay [2] relates to Brassica napus. The assay is described as follows: Herbicidal activity against Brassica napus (oilseed rape) assessed as inhibition of root growth at 1 mg/L after 5 days by petri dish culture method relative to control. Type of assay: functional. The conditions noted are these: 120 h, read-out: GI. In a few lines:
(§1)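 Test solutions were made in DMF, emulsified with Tween 80, and diluted with water, then added to Petri dishes lined with two filter papers. Twenty rape and twenty barnyard grass seeds were incubated 5 days at 23 ± 1 °C, 60 ± 5% humidity, 10 Klux, 12 h/day light. Mean length of 10 roots and 10 stems gave percent inhibition versus distilled-water controls.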

For assay [3], the system named is Echinochloa crus-galli. The assay is described as follows: Herbicidal activity against Echinochloa crus-galli (barnyard grass) assessed as inhibition of root growth at 1 mg/L after 5 days by petri dish culture method relative to control. It is filed as functional. The note with it: 120 h, read-out: GI. Summed up: as §1
Assay [4] concerns Brassica napus. The assay is described as follows: Herbicidal activity against Brassica napus (oilseed rape) assessed as inhibition of stalk growth at 10 mg/L after 5 days by petri dish culture method relative to control. It is filed as functional. The conditions noted are these: 120 h, read-out: GI. In a few lines:
as §1

For assay [5], the system named is Brassica napus. The experiment in a line: Herbicidal activity against Brassica napus (oilseed rape) assessed as inhibition of stalk growth at 1 mg/L after 5 days by petri dish culture method relative to control. It is filed as functional. The conditions noted are these: 120 h, read-out: GI. In a few lines:
as §1

Assay [6] has as its system Echinochloa crus-galli. The experiment in a line: Herbicidal activity against Echinochloa crus-galli (barnyard grass) assessed as inhibition of root growth at 10 mg/L after 5 days by petri dish culture method relative to control. The note with it: 120 h, read-out: GI. Type of assay: functional. In a few lines: as §1
The subject of assay [7] is Brassica napus. The assay is described as follows: Herbicidal activity against Brassica napus (oilseed rape) assessed as inhibition of root growth at 10 mg/L after 5 days by petri dish culture method relative to control. Type of assay: functional. The conditions noted are these: 120 h, read-out: GI. In a few lines: as §1
For assay [8], the system named is Echinochloa crus-galli. The experiment in a line: Herbicidal activity against Echinochloa crus-galli (barnyard grass) assessed as inhibition of stalk growth at 10 mg/L after 5 days by petri dish culture method relative to control. It is filed as functional. The note with it: 120 h, read-out: GI. In a few lines:
as §1

For assay [9], the system named is Echinochloa crus-galli. The experiment in a line: Herbicidal activity against Echinochloa crus-galli (barnyard grass) assessed as inhibition of stalk growth at 1 mg/L after 5 days by petri dish culture method relative to control. The conditions noted are these: 120 h, read-out: GI. It is filed as functional. In a few lines: as §1

As for `COc1ccc(Cl)cc1Cl`, the IC50 in [1] was found to be 6.06 µmol. Also, the inhibition of growth at 1 µg/mL was found to be 91% in assay [2], 67.3% in assay [3], 89.1% in [5] and 45.5% in [9]. Moreover, the inhibition of growth at 10 µg/mL in [4] was found to be 93.6%; in assay [6], 99.1%; in assay [7] it was 100%; in [8], 76.2%.
Regarding `Nn1c(COc2ccc(Cl)cc2Cl)nc2ccccc2c1=O`, the IC50 in assay [1] came out at 224.37 µmol.
For `Nn1c(COc2ccc(Cl)cc2Cl)nc2c(Cl)cccc2c1=O`, in [1], the IC50 turned out to be 27.23 µmol. Further, the inhibition of growth at 1 µg/mL is 93.6% in [2], 24.3% in [3], 92.3% in [5] and -7.2% in assay [9]. The inhibition of growth at 10 µg/mL in assay [4] was determined as 95.7%; in [6] it was 68.5%; in [7] it was 98.2%; in assay [8], 38.1%.
With `COc1cc2nc(COc3ccc(Cl)cc3Cl)n(N)c(=O)c2cc1OC`, the IC50 in assay [1] was found to be 167.59 µmol.
Same read-out and setting: the figure for `Cn1c(COc2ccc(Cl)cc2)nc2cccc(Cl)c2c1=O` is 201.13 µmol.
As to `Cn1c(COc2ccc(Cl)cc2Cl)nc2c(Cl)cccc2c1=O`, the inhibition of growth at 1 µg/mL was 32.3% in [2], 12.3% in [3], -8.8% in assay [5] and 1.4% in assay [9]. For the same compound, the inhibition of growth at 10 µg/mL in assay [4] is -2.4%; in assay [6], 34.6%; in assay [7], 44.5%; in assay [8], 0%.
Regarding `O=c1oc(COc2ccc(Cl)cc2)nc2ccccc12`, in assay [1], the IC50 came to 30.37 µmol.
Regarding `O=c1oc(COc2ccc(Cl)cc2)nc2cccc(Cl)c12`, the IC50 in assay [1] was determined as 138.24 µmol.
Consider `O=c1oc(COc2ccc(Cl)cc2)nc2ccc(Cl)cc12`, for which the IC50 in assay [1] is 22.32 µmol.
Same read-out and setting: for `COc1cc2nc(COc3ccc(Cl)cc3)oc(=O)c2cc1OC` the value was 80.14 µmol; for `O=c1oc(COc2ccc(Cl)cc2Cl)nc2ccccc12`, 10.34 µmol.
Consider `O=c1oc(COc2ccc(Cl)cc2Cl)nc2cccc(Cl)c12`, for which the IC50 in [1] amounted to 43.54 µmol.
For the compound `O=c1oc(COc2ccc(Cl)cc2Cl)nc2ccc(Cl)cc12`, the IC50 in [1] stood at 10.73 µmol.
On the same count and under the same terms, the figure for `O=c1oc(COc2ccc(Cl)cc2Cl)nc2cc(Cl)ccc12` is 11.05 µmol; for `COc1cc2nc(COc3ccc(Cl)cc3Cl)oc(=O)c2cc1OC` it is 142.22 µmol.
